Active and inactive are the calls of the source. No cut-off for these calls is given here.
What was measured:
[1] = target: Cruzipain (Trypanosoma cruzi) (UniProt P25779); experiment: (§1) Inhibition of Trypanosoma cruzi cruzain
Cruzipain = Cruzipain (Trypanosoma cruzi, UniProt P25779); experiment: as §1
[2] = Cytotoxicity against BEMS cells; format: cell-based; details: Bos taurus
Method in brief: (§2)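 BESM cells in RPMI-1640 with 5% heat-inactivated FCS (37 °C, 5% CO2) infected with Y-strain trypomastigotes, then given fresh medium with inhibitor at 0, 0.3, 1, 3 and 10 μM for 72 h. Fixed in 4% paraformaldehyde and stained with DAPI (0.1 μg/mL), then imaged. Nuclei were sorted by size: host >150 μm², parasite 2-4 μm². The parasite/host nuclei ratio gave the IC50, and the loss of host nuclei gave cytotoxicity. Duplicate or triplicate runs averaged.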

Trypanosoma cruzi [3] = experiment: Antitrypanosomal activity against Trypanosoma cruzi Y strain infected in BESM cells assessed as reduction of parasite number after 72 hrs; format: functional, organism-based; method in brief: as §2
[4] = target: Cruzipain (Trypanosoma cruzi) (UniProt P25779); experiment: Ratio of kinact to Ki for Trypanosoma cruzi cruzain
Mus musculus = experiment: Toxicity in Trypanosoma cruzi trypomastigotes infected mouse model at 20 mg/kg, ip bid for 27 days; details: in vivo, 648 h
Trypanosoma cruzi [5] = experiment: Antitrypanosomal activity against Trypanosoma cruzi trypomastigotes infected in C3H mouse assessed as infection in liver at 20 mg/kg, ip bid for 27 days; format: functional, organism-based; set-up: dose 20 mg/kg
Method in brief: (§3)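 Female C3H mice (mean 22 g) infected ip with 1.2 × 10⁶ tissue-culture trypomastigotes. From 24 h post-infection, treated (n=5) with 20 mg/kg ip b.i.d. for 27 days in 70% DMSO:30% water, prepared daily; untreated controls n=3. Mice were sacrificed at day 77 post-infection for symptom scoring and histopathology of heart, skeletal muscle, liver, spleen and colon.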

Trypanosoma cruzi [6] = experiment: Antitrypanosomal activity against Trypanosoma cruzi trypomastigotes infected in C3H mouse assessed as infection in spleen at 20 mg/kg, ip bid for 27 days; format: functional, organism-based; set-up: dose 20 mg/kg; method in brief: as §3
Trypanosoma cruzi [7] = experiment: Antitrypanosomal activity against Trypanosoma cruzi trypomastigotes infected in C3H mouse assessed as infection in colon at 20 mg/kg, ip bid for 27 days; format: functional, organism-based; set-up: dose 20 mg/kg; method in brief: as §3
Trypanosoma cruzi [8] = experiment: Antitrypanosomal activity against Trypanosoma cruzi trypomastigotes infected in C3H mouse assessed as acute chagas disease symptoms at 20 mg/kg, ip bid for 27 days; format: functional, organism-based; set-up: dose 20 mg/kg; method in brief: as §3
Trypanosoma cruzi [9] = experiment: Antitrypanosomal activity against Trypanosoma cruzi trypomastigotes infected in C3H mouse assessed as infection in heart at 20 mg/kg, ip bid for 27 days; format: functional, organism-based; set-up: dose 20 mg/kg; method in brief: as §3
Trypanosoma cruzi [10] = experiment: Antitrypanosomal activity against Trypanosoma cruzi trypomastigotes infected mouse model assessed as chagas disease symptoms at 20 mg/kg, ip bid for 27 days measured after 77 days of post infection
Trypanosoma cruzi [11] = experiment: Antitrypanosomal activity against Trypanosoma cruzi trypomastigotes infected in C3H mouse assessed as infection in skeletal muscle at 20 mg/kg, ip bid for 27 days; format: functional, organism-based; set-up: dose 20 mg/kg; details: Muscle tissue; method in brief: as §3

Cruzipain (Trypanosoma cruzi), sequence (P25779 123-467 limits assumed): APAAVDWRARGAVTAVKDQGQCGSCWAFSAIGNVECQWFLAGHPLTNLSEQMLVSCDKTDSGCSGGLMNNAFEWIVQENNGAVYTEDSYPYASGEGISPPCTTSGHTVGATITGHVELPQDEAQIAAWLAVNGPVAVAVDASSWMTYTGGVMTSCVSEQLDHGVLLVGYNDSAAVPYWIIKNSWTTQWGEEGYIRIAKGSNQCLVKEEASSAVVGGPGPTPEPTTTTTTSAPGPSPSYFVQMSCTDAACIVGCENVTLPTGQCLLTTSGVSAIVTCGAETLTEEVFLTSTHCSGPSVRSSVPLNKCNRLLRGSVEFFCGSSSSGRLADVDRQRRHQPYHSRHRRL
Cruzipain, sequence (P25779 whole entry): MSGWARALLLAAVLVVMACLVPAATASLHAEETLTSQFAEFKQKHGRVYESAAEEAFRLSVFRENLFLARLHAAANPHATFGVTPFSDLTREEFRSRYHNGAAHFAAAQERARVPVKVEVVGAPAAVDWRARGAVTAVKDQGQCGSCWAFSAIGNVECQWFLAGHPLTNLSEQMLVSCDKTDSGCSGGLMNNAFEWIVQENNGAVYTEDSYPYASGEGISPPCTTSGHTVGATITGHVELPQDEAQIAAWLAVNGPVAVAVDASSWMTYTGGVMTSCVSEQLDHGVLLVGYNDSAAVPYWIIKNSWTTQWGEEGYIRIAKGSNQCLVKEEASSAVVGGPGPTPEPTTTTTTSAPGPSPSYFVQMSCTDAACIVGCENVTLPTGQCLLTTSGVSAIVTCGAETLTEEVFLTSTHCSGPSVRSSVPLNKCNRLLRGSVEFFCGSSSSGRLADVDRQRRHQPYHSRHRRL

Row | Kinact [1] | Ki (Cruzipain) | IC50 (Trypanosoma cruzi [3]) | Ratio [4] | Structure (SMILES) | IC50 [2] | Activity (Mus musculus) | Activity (Trypanosoma cruzi [5]) | Activity (Trypanosoma cruzi [6]) | Activity (Trypanosoma cruzi [7]) | Activity (Trypanosoma cruzi [8]) | Activity (Trypanosoma cruzi [9]) | Activity (Trypanosoma cruzi [10]) | Activity (Trypanosoma cruzi [11])
1 | 0.043 s⁻¹ | 6.76 µM | – | 12300 M⁻¹ s⁻¹ | CC(C(=O)COc1c(F)c(F)cc(F)c1F)n1cc([C@@](C)(NCc2ccc3ncccc3c2)C(C)C)nn1 (some centres undefined) | – | – | – | – | – | – | – | – | –
2 | 0.096 s⁻¹ | 0.35 µM | 5.8 µM | 522000 M⁻¹ s⁻¹ | CCC(C(=O)COc1c(F)c(F)cc(F)c1F)n1cc([C@@](C)(NCc2ccc3ncccc3c2)C2CCC2)nn1 (mixture of isomers) | > 10 µM | – | – | – | – | – | – | – | –
3 | 0.048 s⁻¹ | 0.19 µM | 5.7 µM | 487000 M⁻¹ s⁻¹ | CCC(C(=O)COc1c(F)c(F)cc(F)c1F)n1cc([C@](C)(CC(C)C)NCc2ccc3ncccc3c2)nn1 (some centres undefined) | > 10 µM | – | – | – | – | – | – | – | –
4 | 0.036 s⁻¹ | 0.1 µM | 3.1 µM | 657000 M⁻¹ s⁻¹ | CCCCC(C(=O)COc1c(F)c(F)cc(F)c1F)n1cc([C@](C)(CC(C)C)NCc2ccc3ncccc3c2)nn1 (some centres undefined) | > 10 µM | – | – | – | – | – | – | – | –

Second part, the compound before the results:

Row | Structure (SMILES) | Kinact [1] | Ki (Cruzipain) | IC50 (Trypanosoma cruzi [3]) | Ratio [4] | IC50 [2] | Activity (Mus musculus) | Activity (Trypanosoma cruzi [5]) | Activity (Trypanosoma cruzi [6]) | Activity (Trypanosoma cruzi [7]) | Activity (Trypanosoma cruzi [8]) | Activity (Trypanosoma cruzi [9]) | Activity (Trypanosoma cruzi [10]) | Activity (Trypanosoma cruzi [11])
5 | CCC(C(=O)COc1c(F)c(F)cc(F)c1F)n1cc([C@@](C)(NCc2ccc3ncccc3c2)C(C)C)nn1 (some centres undefined) | 0.066 s⁻¹ | 1.04 µM | 8.3 µM | 124000 M⁻¹ s⁻¹ | > 10 µM | – | – | – | – | – | – | – | –
6 | CCCCC(C(=O)COc1c(F)c(F)cc(F)c1F)n1cc([C@@](C)(NCc2ccc3ncccc3c2)C2CCCCC2)nn1 (some centres undefined) | 0.037 s⁻¹ | 1.22 µM | – | 58000 M⁻¹ s⁻¹ | – | – | – | – | – | – | – | – | –
7 | CCCCC(C(=O)COc1c(F)c(F)cc(F)c1F)n1cc([C@@](C)(NCc2ccc3ncccc3c2)C2CC2)nn1 (some centres undefined) | 0.089 s⁻¹ | 0.94 µM | 4.3 µM | 179000 M⁻¹ s⁻¹ | > 10 µM | – | – | – | – | – | – | – | –
8 | CCCCC(C(=O)COc1c(F)c(F)cc(F)c1F)n1cc([C@@](C)(NCc2ccc3ncccc3c2)C2CCCC2)nn1 (some centres undefined) | – | 0.11 µM | 4.2 µM | – | 10 µM | – | – | – | – | – | – | – | –
9 | CCCCC(C(=O)COc1c(F)c(F)cc(F)c1F)n1cc([C@@](C)(NCc2ccc3ncccc3c2)C2CCC2)nn1 (some centres undefined) | 0.047 s⁻¹ | 0.13 µM | 4.1 µM | 680000 M⁻¹ s⁻¹ | > 10 µM | – | – | – | – | – | – | – | –
10 | CCCCC(C(=O)COc1c(F)c(F)cc(F)c1F)n1cc([C@@](C)(NCc2ccc3ncccc3c2)C(C)C)nn1 (some centres undefined) | – | – | 5.1 µM | – | > 10 µM | Non-toxic | Active | Active | Active | Non-toxic | Active | Active | inactive

From ChEMBL document CHEMBL1156871, “Nonpeptidic tetrafluorophenoxymethyl ketone cruzain inhibitors as promising new leads for Chagas disease chemotherapy” (J Med Chem, 2010)
